Tests used:
Assay type in all cases: cell-based
8226 cells = assay: Cell death analysis, annexin V, FACS; settings: addition of 3-MA, supplemental data S5
LC3 = assay: LC3-I to LC3-II conversion, western blot
Procedure, shortened: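 H929 or 8226 cells exposed 4 h to test peptide or scrambled peptide (50 µg/ml H929; 100 µg/ml 8226) or 100 uM tunicamycin; NAC arm: H929 at 4 × 10^5 cells/ml, 10 mM NAC 30 min then 50 µg/ml for 4 h. Lysed on ice in NP-40/Tris pH 7.6 buffer with protease/phosphatase inhibitors; 10 µg protein, 8% SDS-PAGE, PVDF blot for LC3-I/II.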

H929 cells [1] = assay: Mitochondrial membrane potential; settings: H929, NAC 10 mM 30 min, then HYD1 50 µg/ml 4 hrs; Figure 5C
Procedure, shortened: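 H929 cells (4 × 10^5 cells/ml) pretreated 30 min with 10 mM NAC, then test compound 50 µg/ml for a further 4 h. Cells stained 15 min with 15 nM DiOC6, PBS-washed and resuspended, then loss of Δψm measured by flow cytometry; n=9.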

H929 cells [2] = assay: Reactive oxygen species; settings: NAC 10 mM; supplementary data S7
H929 cells [3] = assay: Neutral comet assay; settings: H929, 6 hours, 50 ug/ml HYD1 or HYDS or 50 ng/ml TRAIL, n=150; Figure 3D
Procedure, shortened: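 Neutral comet assay on H929 cells given 50 µg/ml test peptide, scrambled peptide, or 50 ng/ml TRAIL (positive control) for 6 h. 5,000 cells pelleted, taken up in PBS agar, layered onto frosted slides and run under neutral conditions. Comet moments measured from 50 images per treatment by CCD camera; n=150.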

Cn1cnc(N)c2ncnc1-2 [3-MA, 3-Methyladenine]
sensitization to HYD1 induced cell death (8226 cells): sensitized 8226 cells to HYD1 induced cell death

CC(=O)N[C@@H](CS)C(=O)O [NAC, N-acetyl-L-cysteine]
reversal of HYD1-induced increase in LC3-II by NAC (LC3; H929, NAC 10 mM 30 min, then HYD1 50 µg/ml 4 hrs, Figure 5D): completely reversed
reversal of HYD1-induced loss in Δψm by NAC (H929 cells [1]): not reversed by pretreatment with NAC
inhibition of ROS production by NAC (H929 cells [2]): effective in inhibiting the production of ROS

TRAIL
comet moments (double stranded DNA breaks) (H929 cells [3]): significant increase in comet moments

Tunicamycin
conversion of LC3-I to LC3-II (LC3; 4 hour treatment, 50 µg/ml HYD1 for H929, 100 ug/ml for 8226, 100 uM tunicamycin): increased conversion of LC3-I to LC3-II

— publication PMC2761715 (Molecular cancer therapeutics, 2009)
